The text below walks through data of ChEMBL document CHEMBL4376827, “Structure-Activity Relationship Studies To Identify Affinity Probes in Bis-aryl Sulfonamides That Prolong Immune Stimuli” (J Med Chem, 2019).

The species named for series [1] is Homo sapiens. As to the kind of experiment: Activation of IFNalpha signalling in human ISRE-bla-THP1 cells assessed as increase in type-1 IFN-alpha induced ISRE activity at 5 uM preincubated for 16 hrs followed by CCF4-AM substrate addition and measured after 3 hrs by FRET based assay relative to control. Type of series: cell-based. An outline of the steps: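 ISRE-bla THP-1 cells, 5×10^4/well, in RPMI with 10% dialyzed FBS, 0.1 mM non-essential amino acids, 1 mM pyruvate and pen/strep. Cells are co-treated with IFN-α (final 100 U/mL) and compound: 5 μM single point or graded concentrations, 0.05% DMSO. After 16 h, CCF4-AM is added for 3 h at RT in the dark.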

The next series has as its system THP-1. Kind of series: Cytotoxicity against human THP1 cells assessed as reduction in cell viability at 5 uM incubated for 18 hrs by MTT assay relative to control. The note with it: thp-1, 18 h. On the technique in general: Formazan colour is commonly taken as a measure of viable cells.
Series [2] is filed under the species Homo sapiens. As to the kind of experiment: Activation of LPS-induced NF-kappaB activity in human THP1-Blue-NF-kappaB cells assessed as increase in SEAP reporter activity at 5 uM incubated for 20 hrs by quanti-blue SEAP assay relative to control. An outline of the steps:
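THP1-Blue NF-κB cells, 10^5/well, in RPMI with 10% FBS, pen/strep and Normocin. Compound (5 μM single point or graded concentrations, 0.05% DMSO) is added together with LPS; methods give final LPS 10 μg/mL, table footnote gives 10 ng/mL. Supernatant SEAP is read after 20 h by QuantiBlue colorimetry at 630 nm.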

`C#CCCCN(c1cc(OC)c(Cl)cc1OC)S(=O)(=O)c1ccc(OCC)cc1`: the Activity came out at 184% in the series filed under Homo sapiens [1], 70.7% with THP-1 and 182% in the series filed under Homo sapiens [2].

On to `CCOc1ccc(S(=O)(=O)Nc2cc(OC)c(N=[N+]=[N-])cc2OC)cc1`, for which the Activity in the series filed under Homo sapiens [1] was 201%; in the series with THP-1, 76.6%; in the series listed under Homo sapiens [2], 215%.

`CCCCCCN(c1cc(OC)c(Cl)cc1OC)S(=O)(=O)c1ccc(OCC)cc1`: the Activity in the series listed under Homo sapiens [1] was 99%; in the series on THP-1, 95.2%; in the series listed under Homo sapiens [2] it was 81%.

Regarding `CCOC(=O)CN(c1cc(OC)c(Cl)cc1OC)S(=O)(=O)c1ccc(OCC)cc1`, the Activity in the series filed under Homo sapiens [1] was 184%; in the series on THP-1 it was 81.4%; in the series filed under Homo sapiens [2], 202%.

In the case of `CCNC(=O)CCCN(c1cc(OC)c(Cl)cc1OC)S(=O)(=O)c1ccc(OCC)cc1`, the Activity in the series listed under Homo sapiens [1] is 137%; in the series with THP-1, 78.2%; in the series listed under Homo sapiens [2], 206%.

With `CCOc1ccc(S(=O)(=O)N(CC(C)C)c2cc(OC)c(Cl)cc2OC)cc1`, the Activity in the series listed under Homo sapiens [1] turned out to be 193%; in the series with THP-1, 76.7%; in the series filed under Homo sapiens [2], 175%.

On to `CCOc1ccc(S(=O)(=O)N(CCCNC(=O)CCCCCNC(=O)c2ccc3c(c2)C(=O)OC32c3ccc(O)cc3Oc3cc(O)ccc32)c2cc(OC)c(Cl)cc2OC)cc1`, for which the Activity stood at 96% in the series filed under Homo sapiens [1] and 98.1% with THP-1.

Take `CCCCCN(c1cc(OC)c(Cl)cc1OC)S(=O)(=O)c1ccc(OCC)cc1`: the Activity in the series filed under Homo sapiens [1] was found to be 105%; in the series on THP-1, 72.9%; in the series filed under Homo sapiens [2] it was 135%.

As for `CCOc1ccc(S(=O)(=O)N(c2cc(OC)c(Cl)cc2OC)C(C)C)cc1`, the Activity in the series listed under Homo sapiens [1] worked out at 169%; in the series on THP-1, 103.2%; in the series filed under Homo sapiens [2], 76%.

On to `CCOc1ccc(S(=O)(=O)Nc2ccc(Cl)c(OC)c2)cc1`, for which the Activity was found to be 99% in the series listed under Homo sapiens [1], 83.7% with THP-1 and 126% in the series listed under Homo sapiens [2].

On to `CCCCCCCN(c1cc(OC)c(Cl)cc1OC)S(=O)(=O)c1ccc(OCC)cc1`, for which the figures for the Activity in the series listed under Homo sapiens [1], in the series with THP-1 and in the series filed under Homo sapiens [2] were 95%, 90.4% and 108%, respectively.

Consider `CCOc1ccc(S(=O)(=O)Nc2cc(OC)ccc2OC)cc1`, for which the figures for the Activity in the series filed under Homo sapiens [1], in the series with THP-1 and in the series filed under Homo sapiens [2] were 96%, 73.1% and 116%, respectively.

Regarding `CCOc1ccc(S(=O)(=O)N(CCCN)c2cc(OC)c(N=[N+]=[N-])cc2OC)cc1.Cl`, the results for the Activity in the series filed under Homo sapiens [1], in the series on THP-1 and in the series listed under Homo sapiens [2] were 117%, 68.9% and 138%, respectively.

For the compound `CCCc1ccc(S(=O)(=O)Nc2cc(OC)c(Cl)cc2OC)cc1`, the Activity was 103% in the series filed under Homo sapiens [1], 85.7% in the series on THP-1 and 102% in the series listed under Homo sapiens [2].

As for `COc1cc(NS(=O)(=O)c2ccc(OC)c(Br)c2)c(OC)cc1Cl`, the Activity in the series filed under Homo sapiens [1] is 101%; in the series on THP-1 it was 85%; in the series listed under Homo sapiens [2] it was 87%.

With `COC(=O)c1ccc(S(=O)(=O)Nc2cc(OC)c(Cl)cc2OC)cc1`, the Activity was 202% in the series listed under Homo sapiens [1], 74.4% in the series on THP-1 and 191% in the series filed under Homo sapiens [2].

As for `C#CCN(c1cc(OC)c(N=[N+]=[N-])cc1OC)S(=O)(=O)c1ccc(OCC)cc1`, the Activity in the series listed under Homo sapiens [1] came out at 182%; in the series with THP-1 it was 73.4%; in the series listed under Homo sapiens [2], 217%.

Consider `COc1cccc(S(=O)(=O)Nc2cc(OC)c(Cl)cc2OC)c1`, for which the Activity is 104% in the series listed under Homo sapiens [1], 79.6% in the series on THP-1 and 116% in the series filed under Homo sapiens [2].

For `COc1cc(NS(=O)(=O)c2ccc(CN)cc2)c(OC)cc1Cl`, the values for the Activity in the series listed under Homo sapiens [1], in the series with THP-1 and in the series listed under Homo sapiens [2] were 111%, 97% and 103%, respectively.

As to `CCOc1ccc(S(=O)(=O)Nc2cc(OC)c([N+](=O)[O-])cc2OC)cc1`, the results for the Activity in the series listed under Homo sapiens [1], with THP-1 and in the series listed under Homo sapiens [2] were 110%, 79.2% and 133%, respectively.

With `CCOc1ccc(S(=O)(=O)N(CCCNC(=O)CCCC[C@H]2SC[C@H]3NC(=O)N[C@H]32)c2cc(OC)c(N=[N+]=[N-])cc2OC)cc1`, the Activity came to 140% in the series listed under Homo sapiens [1], 73.8% in the series with THP-1 and 162% in the series listed under Homo sapiens [2].

For `C#CCOc1ccc(S(=O)(=O)Nc2cc(OC)c(Cl)cc2OC)cc1`, the results for the Activity in the series filed under Homo sapiens [1], in the series with THP-1 and in the series filed under Homo sapiens [2] were 99%, 80.9% and 97%, respectively.

For the compound `CCOc1ccc(S(=O)(=O)N(CCc2ccccc2)c2cc(OC)c(Cl)cc2OC)cc1`, the Activity in the series listed under Homo sapiens [1] was determined as 141%; in the series with THP-1, 44%; in the series listed under Homo sapiens [2] it was 131%.

As to `CCOC(=O)CCCN(c1cc(OC)c(Cl)cc1OC)S(=O)(=O)c1ccc(OCC)cc1`, the Activity in the series listed under Homo sapiens [1] came to 199%; with THP-1, 80.1%; in the series listed under Homo sapiens [2], 199%.

Take `CCOc1ccc(S(=O)(=O)N(CCCNC(=O)c2ccc(-c3c4ccc(=[N+](C)C)cc-4oc4cc(N(C)C)ccc34)c(C(=O)O)c2)c2cc(OC)c(Cl)cc2OC)cc1`: the Activity in the series filed under Homo sapiens [1] is 123%; in the series on THP-1, 76.9%; in the series filed under Homo sapiens [2] it was 111%.

With `CCOc1ccc(S(=O)(=O)Nc2ccc(Cl)cc2OC)cc1`, the Activity in the series filed under Homo sapiens [1] worked out at 109%; in the series on THP-1 it was 78.3%; in the series listed under Homo sapiens [2], 141%.

As for `C#CCOCCOCCOCCN(c1cc(OC)c(Cl)cc1OC)S(=O)(=O)c1ccc(OCC)cc1`, the Activity in the series filed under Homo sapiens [1] was 130%; with THP-1, 73.7%; in the series listed under Homo sapiens [2], 107%.

`CCOc1ccc(S(=O)(=O)N(CCCNC(=O)OC(C)(C)C)c2cc(OC)c(Cl)cc2OC)cc1`: the Activity was 140% in the series filed under Homo sapiens [1], 75.6% with THP-1 and 134% in the series filed under Homo sapiens [2].

On to `CCOc1ccc(S(=O)(=O)Nc2cc(OC)c(Br)cc2OC)cc1`, for which the Activity in the series listed under Homo sapiens [1] came out at 235%; with THP-1, 68.8%; in the series listed under Homo sapiens [2], 176%.

For the compound `COc1cc(NS(=O)(=O)c2ccc([N+](=O)[O-])cc2)c(OC)cc1Cl`, the Activity amounted to 103% in the series listed under Homo sapiens [1], 97.4% with THP-1 and 101% in the series filed under Homo sapiens [2].

Consider `CCOC(=O)c1ccc(S(=O)(=O)Nc2cc(OC)c(Cl)cc2OC)cc1`, for which the Activity in the series listed under Homo sapiens [1] stood at 169%; with THP-1 it was 70.8%; in the series listed under Homo sapiens [2] it was 189%.

With `COc1cc(NS(=O)(=O)c2ccc(C#N)cc2)c(OC)cc1Cl`, the Activity in the series filed under Homo sapiens [1] turned out to be 106%; with THP-1, 102.9%; in the series listed under Homo sapiens [2], 97%.

On to `C#CCCN(c1cc(OC)c(Cl)cc1OC)S(=O)(=O)c1ccc(OCC)cc1`, for which the Activity in the series filed under Homo sapiens [1] was determined as 201%; with THP-1, 70.1%; in the series filed under Homo sapiens [2] it was 206%.

With `COc1cc(NS(=O)(=O)c2ccc(Oc3ccccc3)cc2)c(OC)cc1Cl`, the Activity came out at 95% in the series listed under Homo sapiens [1], 91.3% in the series on THP-1 and 98% in the series filed under Homo sapiens [2].

Turning to `CCOc1ccc(S(=O)(=O)N(CCCO)c2cc(OC)c(Cl)cc2OC)cc1`, the Activity in the series filed under Homo sapiens [1] came out at 178%; in the series on THP-1, 68.5%; in the series filed under Homo sapiens [2], 219%.

Consider `C#CCN(c1cc(OC)c(Cl)cc1OC)S(=O)(=O)c1ccc(OCC)cc1`, for which the figures for the Activity in the series filed under Homo sapiens [1], in the series with THP-1 and in the series filed under Homo sapiens [2] were 213%, 72% and 232%, respectively.

As for `CCOc1ccc(S(=O)(=O)N(CCCNC(=O)CCCC[C@H]2SC[C@H]3NC(=O)N[C@H]32)c2cc(OC)c(Cl)cc2OC)cc1`, the values for the Activity in the series listed under Homo sapiens [1], in the series on THP-1 and in the series filed under Homo sapiens [2] were 175%, 69.6% and 195%, respectively.

In the case of `COc1ccc(S(=O)(=O)Nc2cc(OC)c(Cl)cc2OC)cc1N`, the Activity in the series filed under Homo sapiens [1] amounted to 166%; in the series on THP-1, 77.3%; in the series listed under Homo sapiens [2], 158%.

As to `CCOc1ccc(S(=O)(=O)N(CCCC(=O)O)c2cc(OC)c(Cl)cc2OC)cc1`, the Activity in the series listed under Homo sapiens [1] stood at 151%; with THP-1 it was 73.4%; in the series listed under Homo sapiens [2] it was 230%.

In the case of `COc1cc(NS(=O)(=O)c2ccc(OC)c(N=[N+]=[N-])c2)c(OC)cc1Cl`, the Activity was found to be 104% in the series filed under Homo sapiens [1], 87.2% in the series with THP-1 and 104% in the series filed under Homo sapiens [2].

With `CCCOc1ccc(S(=O)(=O)Nc2cc(OC)c(Cl)cc2OC)cc1`, the Activity in the series filed under Homo sapiens [1] is 125%; in the series with THP-1, 71.3%; in the series listed under Homo sapiens [2], 149%.

On to `CNC(=O)c1ccc(S(=O)(=O)Nc2cc(OC)c(Cl)cc2OC)cc1`, for which the Activity in the series listed under Homo sapiens [1] stood at 105%; in the series on THP-1, 77%; in the series listed under Homo sapiens [2], 103%.

As to `COc1cc(NS(=O)(=O)c2ccc(C(N)=O)cc2)c(OC)cc1Cl`, the values for the Activity in the series filed under Homo sapiens [1], in the series with THP-1 and in the series listed under Homo sapiens [2] were 94%, 91% and 103%, respectively.

For `CCCCN(c1cc(OC)c(Cl)cc1OC)S(=O)(=O)c1ccc(OCC)cc1`, the results for the Activity in the series listed under Homo sapiens [1], in the series on THP-1 and in the series filed under Homo sapiens [2] were 156%, 77.7% and 192%, respectively.

On to `COc1cc(NS(=O)(=O)c2ccccc2OC)c(OC)cc1Cl`, for which the results for the Activity in the series filed under Homo sapiens [1], in the series with THP-1 and in the series filed under Homo sapiens [2] were 101%, 92.1% and 96%, respectively.

`CCCN(c1cc(OC)c(Cl)cc1OC)S(=O)(=O)c1ccc(OCC)cc1`: the Activity in the series listed under Homo sapiens [1] worked out at 199%; in the series on THP-1, 71.6%; in the series listed under Homo sapiens [2], 227%.

As to `CCOc1ccc(S(=O)(=O)Nc2cc(OC)c(Cl)c(OC)c2)cc1`, the values for the Activity in the series listed under Homo sapiens [1], in the series with THP-1 and in the series filed under Homo sapiens [2] were 218%, 71.4% and 179%, respectively.
